Laboratory results published in ChEMBL document CHEMBL4368914, “Tricyclic Indazoles-A Novel Class of Selective Estrogen Receptor Degrader Antagonists” (J Med Chem, 2019).

What was measured:
[1] = target: T1, Estrogen receptor (Homo sapiens) (UniProt P03372); test: Induction of ERalpha degradation in human MCF7 cells after 24 hrs by Western blot analysis; format: cell-based
T1 sequence (whole entry): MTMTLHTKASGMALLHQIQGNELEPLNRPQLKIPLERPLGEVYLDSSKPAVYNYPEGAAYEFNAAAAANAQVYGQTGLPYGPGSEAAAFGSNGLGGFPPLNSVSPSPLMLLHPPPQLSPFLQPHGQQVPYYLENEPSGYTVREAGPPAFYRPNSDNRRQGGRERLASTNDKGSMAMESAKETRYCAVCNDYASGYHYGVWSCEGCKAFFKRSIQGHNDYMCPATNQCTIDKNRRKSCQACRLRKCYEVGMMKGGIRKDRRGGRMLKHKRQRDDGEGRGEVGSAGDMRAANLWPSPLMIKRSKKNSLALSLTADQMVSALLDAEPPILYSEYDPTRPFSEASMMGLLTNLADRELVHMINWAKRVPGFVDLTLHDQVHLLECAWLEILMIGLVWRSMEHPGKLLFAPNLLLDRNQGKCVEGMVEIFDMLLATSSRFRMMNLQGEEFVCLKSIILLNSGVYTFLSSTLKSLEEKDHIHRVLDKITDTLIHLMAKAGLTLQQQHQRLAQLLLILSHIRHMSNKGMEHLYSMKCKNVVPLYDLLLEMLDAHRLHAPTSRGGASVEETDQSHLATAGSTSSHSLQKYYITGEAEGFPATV
Outline: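 MCF-7 cells in phenol red-free RPMI1640 with 5% charcoal-stripped FCS and 2 mmol/L glutamine (37 °C, 5% CO₂) exposed to a range of concentrations for 24 h. Total protein extracted and immunoblotted with anti-ER (SP1) and GAPDH antibodies diluted in 5% milk-PBS-Tween. Detection by enhanced chemiluminescent HRP substrate and imager.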

[2] = Fraction unbound in Alderley Park Han Wistar rat plasma by equilibrium dialysis; format: ADME, cell-free
Outline: (§1)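 Equilibrium dialysis from DMSO stock in 10% plasma, either Alderley Park Han Wistar rat plasma or human plasma.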

[3] = Fraction unbound in mouse plasma by equilibrium dialysis; format: ADME, cell-free
[4] = target: T2, Cytochrome P450 1A2 (Homo sapiens, UniProt P05177); test: Inhibition of CYP1A2 in human liver microsomes; format: ADME
T2 sequence (P05177 whole entry): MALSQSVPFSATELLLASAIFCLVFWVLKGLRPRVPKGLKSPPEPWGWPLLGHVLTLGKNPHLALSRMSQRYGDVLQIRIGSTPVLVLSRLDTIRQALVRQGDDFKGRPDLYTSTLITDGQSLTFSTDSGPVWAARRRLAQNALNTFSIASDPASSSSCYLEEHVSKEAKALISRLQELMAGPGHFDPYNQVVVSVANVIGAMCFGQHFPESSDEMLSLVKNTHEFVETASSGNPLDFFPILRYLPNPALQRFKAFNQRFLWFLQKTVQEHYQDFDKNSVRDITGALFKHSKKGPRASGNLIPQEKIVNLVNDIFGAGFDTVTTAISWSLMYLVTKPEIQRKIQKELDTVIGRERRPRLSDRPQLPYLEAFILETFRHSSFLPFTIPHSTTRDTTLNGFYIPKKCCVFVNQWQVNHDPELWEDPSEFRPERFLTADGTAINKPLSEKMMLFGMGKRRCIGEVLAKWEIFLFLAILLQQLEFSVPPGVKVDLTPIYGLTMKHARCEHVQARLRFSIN
Outline: (§2)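 High-throughput human liver microsome assay across a panel of five CYP isoforms, giving IC50.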

[5] = target: Cytochrome P450 2D6 (Homo sapiens, UniProt P10635); test: Inhibition of CYP2D6 in human liver microsomes; format: ADME; outline: as §2
[6] = Lipophilicity, log D of the compound at pH 7.4 by shake flask method; format: physicochemical; details: buffer
Outline: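 Shake-flask measurement of logD at pH 7.4.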

[7] = Intrinsic clearance in human hepatocytes assessed per million cells; format: ADME, cell-based, Hepatocyte; details: read-out: CLH
Outline: (§3)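 Rate of metabolism (µl/min/10⁶ cells) measured from DMSO stock in isolated hepatocytes diluted to 1x10⁶ cells/mL.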

[8] = Fraction unbound in 10% human plasma by equilibrium dialysis; format: ADME, cell-free; details: 10% plasma; outline: as §1
[9] = Clearance in dog at 0.5 mg/kg, iv or 1 mg/kg, po; format: ADME, organism-based, Canis lupus familiaris; details: in vivo
Outline: (§4)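 Single IV dose of 0.5 mg/kg and oral dose of 1 mg/kg in rat and dog. Both routes were formulated in 5% DMSO:95% hydroxypropyl β-cyclodextrin (30% w/v), at 1 mL/kg IV and 4 mL/kg PO.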

[10] = Intrinsic clearance in rat hepatocytes assessed per million cells; format: ADME, cell-based, Hepatocyte; details: read-out: CLH; outline: as §3
[11] = Solubility of the compound in phosphate buffer at pH 7.4 after 24 hrs; format: physicochemical
Outline: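 Solubility in aqueous phosphate buffer at pH 7.4 after 24 h at 25 °C.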

[12] = Efflux ratio of apparent permeability in human Caco2 cells at 10 uM; format: ADME, cell-based; details: Caco-2
Outline: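 Compound at 10 μM incubated on cultured Caco-2 or MDCK cells. Permeability was measured apical-to-basolateral and basolateral-to-apical, and efflux ratio was taken as (B to A)/(A to B).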

[13] = Clearance in rat at 0.5 mg/kg, iv or 1 mg/kg, po; format: ADME, organism-based; details: in vivo; outline: as §4
[14] = target: T3, Estrogen receptor (Homo sapiens, UniProt P03372); test: Induction of ERalpha degradation in human MCF7 cells assessed as reduction in ERalpha protein expression after 5 hrs in presence of […] tamoxifen by formaldehyde-staining based assay; format: cell-based
T3 sequence (P03372 whole entry): T1 sequence (whole entry)

[15] = Half life in dog at 0.5 mg/kg, iv or 1 mg/kg, po; format: ADME, organism-based, Canis lupus familiaris; details: in vivo; outline: as §4
[16] = AUC in dog at 1 mg/kg, po; format: ADME, organism-based, Canis lupus familiaris; details: in vivo; outline: as §4
[17] = Half life in rat at 0.5 mg/kg, iv or 1 mg/kg, po; format: ADME, organism-based; details: in vivo; outline: as §4
[18] = target: Voltage-gated inwardly rectifying potassium channel KCNH2 (Homo sapiens, UniProt Q12809); test: Inhibition of human ERG by plate based planar patch clamp assay
[19] = Volume of distribution at steady state in dog at 0.5 mg/kg, iv or 1 mg/kg, po; format: ADME, organism-based, Canis lupus familiaris; details: in vivo, read-out: Vdss; outline: as §4
[20] = Fraction unbound in dog plasma by equilibrium dialysis; format: ADME, cell-free, Canis lupus familiaris
[21] = target: Cytochrome P450 3A4 (Homo sapiens, UniProt P08684); test: Inhibition of CYP3A4 in human liver microsomes; format: ADME; outline: as §2
[22] = tested on: Mus musculus; test: In vivo antagonist activity at ERalpha in tumor of human MCF7 cells xenografted in po dosed SCID CB17 mouse assessed as reduction in PR levels administered once daily for 3 days measured after 24 hrs post last dose by Western blot analysis; format: functional, organism-based
Outline: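 Male SCID mice carried a 0.5 mg/21 day s.c. estrogen pellet, with 5x10^6 MCF-7 cells implanted s.c. in the hind flank 24 h later. Groups of 5 were randomised at 0.5–0.8 cm³ and gavaged once daily for 3 d in PEG400/Captisol/water vehicle at 10 ml/kg. Tumours were taken 24 h post-dose, and PR was read by Western blot normalized to vinculin.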

[23] = AUC in rat at 1 mg/kg, po; format: ADME, organism-based; details: in vivo, read-out: AUC; outline: as §4
[24] = Oral bioavailability in rat at 1 mg/kg; format: ADME, organism-based; details: in vivo; outline: as §4

Chain of Cytochrome P450 3A4 (P08684 whole entry): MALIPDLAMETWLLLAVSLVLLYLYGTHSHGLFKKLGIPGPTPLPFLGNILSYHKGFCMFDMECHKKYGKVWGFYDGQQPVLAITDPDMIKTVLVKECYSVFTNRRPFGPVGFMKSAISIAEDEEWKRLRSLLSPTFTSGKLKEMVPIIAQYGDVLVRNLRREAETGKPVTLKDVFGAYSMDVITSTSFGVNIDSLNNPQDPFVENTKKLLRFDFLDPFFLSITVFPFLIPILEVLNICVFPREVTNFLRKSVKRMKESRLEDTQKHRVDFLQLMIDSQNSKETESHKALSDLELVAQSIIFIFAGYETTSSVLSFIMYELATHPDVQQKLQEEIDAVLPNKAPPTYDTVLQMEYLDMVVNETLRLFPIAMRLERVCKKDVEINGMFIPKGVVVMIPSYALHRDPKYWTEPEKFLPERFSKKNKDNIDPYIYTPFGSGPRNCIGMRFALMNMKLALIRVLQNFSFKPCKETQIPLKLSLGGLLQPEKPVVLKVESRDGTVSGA
Chain of Cytochrome P450 2D6 (P10635 whole entry): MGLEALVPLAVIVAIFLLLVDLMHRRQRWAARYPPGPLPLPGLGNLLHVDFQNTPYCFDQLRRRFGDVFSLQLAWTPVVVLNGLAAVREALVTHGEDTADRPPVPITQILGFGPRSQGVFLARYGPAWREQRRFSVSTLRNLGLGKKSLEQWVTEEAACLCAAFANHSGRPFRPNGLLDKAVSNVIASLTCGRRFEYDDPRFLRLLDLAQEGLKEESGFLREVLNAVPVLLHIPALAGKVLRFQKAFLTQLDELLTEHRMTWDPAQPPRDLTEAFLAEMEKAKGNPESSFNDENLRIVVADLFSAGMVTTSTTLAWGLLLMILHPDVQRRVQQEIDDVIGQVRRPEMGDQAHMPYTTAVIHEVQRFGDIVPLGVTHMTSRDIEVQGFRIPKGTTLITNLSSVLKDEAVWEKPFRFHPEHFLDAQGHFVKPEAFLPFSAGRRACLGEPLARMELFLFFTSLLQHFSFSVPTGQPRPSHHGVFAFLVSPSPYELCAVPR
Chain of Voltage-gated inwardly rectifying potassium channel KCNH2 (Q12809 whole entry): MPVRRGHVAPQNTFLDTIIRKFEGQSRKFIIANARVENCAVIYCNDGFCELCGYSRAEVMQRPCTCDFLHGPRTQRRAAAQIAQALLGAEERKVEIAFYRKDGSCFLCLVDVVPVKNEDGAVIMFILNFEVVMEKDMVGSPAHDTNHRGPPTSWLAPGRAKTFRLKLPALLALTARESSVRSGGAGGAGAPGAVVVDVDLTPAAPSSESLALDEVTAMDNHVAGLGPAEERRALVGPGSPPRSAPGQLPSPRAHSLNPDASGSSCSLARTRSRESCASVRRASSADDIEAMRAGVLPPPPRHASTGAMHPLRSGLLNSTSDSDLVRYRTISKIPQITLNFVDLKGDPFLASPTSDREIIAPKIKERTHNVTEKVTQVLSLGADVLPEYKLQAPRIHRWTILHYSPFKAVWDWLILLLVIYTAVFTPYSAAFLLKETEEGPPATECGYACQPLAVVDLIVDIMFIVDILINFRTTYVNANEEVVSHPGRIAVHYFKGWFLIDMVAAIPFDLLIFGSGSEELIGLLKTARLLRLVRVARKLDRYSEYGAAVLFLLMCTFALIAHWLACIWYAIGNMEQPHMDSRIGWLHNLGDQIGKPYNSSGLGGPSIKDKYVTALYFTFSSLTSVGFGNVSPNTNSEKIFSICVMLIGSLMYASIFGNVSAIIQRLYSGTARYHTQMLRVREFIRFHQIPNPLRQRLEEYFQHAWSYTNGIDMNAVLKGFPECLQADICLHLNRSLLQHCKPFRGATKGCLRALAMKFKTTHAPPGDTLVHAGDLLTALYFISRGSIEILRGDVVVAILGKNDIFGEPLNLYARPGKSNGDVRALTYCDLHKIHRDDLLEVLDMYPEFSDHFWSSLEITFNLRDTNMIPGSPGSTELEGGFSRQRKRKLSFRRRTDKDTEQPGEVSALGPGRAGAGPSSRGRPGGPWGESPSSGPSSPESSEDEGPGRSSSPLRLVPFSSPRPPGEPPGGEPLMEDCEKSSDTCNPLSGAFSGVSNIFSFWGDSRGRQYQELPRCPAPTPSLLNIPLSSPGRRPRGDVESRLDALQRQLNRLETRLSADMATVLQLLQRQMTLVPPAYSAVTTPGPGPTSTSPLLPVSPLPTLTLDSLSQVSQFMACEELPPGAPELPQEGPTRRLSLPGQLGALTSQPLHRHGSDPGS

Activity [1]: Dose-dependent effect | fraction unbound [2]: 0.0083 | fraction unbound [3]: 0.0095 | IC50 [4]: > 30 µM | IC50 [5]: > 30 µM | logD [6]: 2.6 | hepatocyte CLint [7]: 17 µL/min/1e6 cells | fraction unbound [8]: 0.0058 | clearance [9]: 5.9 mL/min/kg | hepatocyte CLint [10]: 26 µL/min/1e6 cells | solubility at 24 h [11]: > 1000 µM | efflux ratio at 10 µM [12]: 1.4 | clearance [13]: 23 mL/min/kg | IC50 [14]: 0.00794 µM | half-life [15]: 6.1 h | AUC [16]: 3.2 µM·h | half-life [17]: 1.2 h | Vd [19]: 0.58 L/kg | fraction unbound [20]: 0.0032 | IC50 [21]: 13 µM | AUC [23]: 0.83 µM·h | bioavailability [24]: 31%
Structure (SMILES): C[C@@H]1Cc2c(ccc3[nH]ncc23)[C@@H](c2c(F)cc(/C=C/C(=O)O)cc2F)N1CC(C)(C)F
IC50 [18]: > 100 µM | Activity [22]: Dose-dependent effect
